Measurements reported in ChEMBL document CHEMBL1649062, “Integration of lead optimization with crystallography for a membrane-bound ion channel target: discovery of a new class of AMPA receptor positive allosteric modulators” (J Med Chem, 2011).
Converted amounts (≈) assume the structure as drawn. The source made the active and inactive calls.

Key:
Glutamate receptor 2 [1] = target: T1, Glutamate receptor 2 (Homo sapiens, UniProt P42262); experiment: Allosteric modulation of human recombinant GluA2 receptor flip isoform expressed in HEK293 cells assessed as potentiation of glutamate-induced calcium influx by Fluo-4/FLIPR method; assay type: cell-based
T1 sequence (P42262 whole entry, canonical isoform): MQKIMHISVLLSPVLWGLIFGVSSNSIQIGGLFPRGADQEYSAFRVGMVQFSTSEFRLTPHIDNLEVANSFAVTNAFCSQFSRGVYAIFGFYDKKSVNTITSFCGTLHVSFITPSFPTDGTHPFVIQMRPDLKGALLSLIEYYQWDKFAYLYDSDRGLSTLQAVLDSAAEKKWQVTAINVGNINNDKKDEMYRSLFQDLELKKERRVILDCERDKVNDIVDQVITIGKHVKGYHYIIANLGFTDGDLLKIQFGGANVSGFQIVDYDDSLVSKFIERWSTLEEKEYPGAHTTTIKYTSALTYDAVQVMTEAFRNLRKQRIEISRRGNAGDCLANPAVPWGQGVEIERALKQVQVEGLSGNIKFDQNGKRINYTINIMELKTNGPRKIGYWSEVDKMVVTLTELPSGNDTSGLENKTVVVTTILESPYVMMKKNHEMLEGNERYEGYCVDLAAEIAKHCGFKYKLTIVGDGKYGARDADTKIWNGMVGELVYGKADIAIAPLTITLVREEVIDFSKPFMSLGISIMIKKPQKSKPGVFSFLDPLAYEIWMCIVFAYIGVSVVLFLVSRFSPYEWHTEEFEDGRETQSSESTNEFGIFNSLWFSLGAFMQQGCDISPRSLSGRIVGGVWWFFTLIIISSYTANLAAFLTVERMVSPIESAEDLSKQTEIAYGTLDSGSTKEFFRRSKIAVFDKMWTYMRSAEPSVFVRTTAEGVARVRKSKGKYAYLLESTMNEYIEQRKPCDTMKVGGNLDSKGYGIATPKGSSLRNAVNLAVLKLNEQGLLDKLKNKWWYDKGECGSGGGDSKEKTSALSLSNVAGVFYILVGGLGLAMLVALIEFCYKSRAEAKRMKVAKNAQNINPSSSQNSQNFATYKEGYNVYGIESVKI
Summary of the method: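 Stable GluA2 flip (unedited) cell line grown in DMEM/F12 with 10% FBS and seeded to confluence 2-3 days before use. Cells washed in HEPES buffer (pH 7.3) and loaded with 2 μM Fluo-4 AM for 60 min at room temperature. On FLIPR, compound was added 5 min before 100 μM glutamate. pEC50 and asymptotic maximum are relative to the maximal response to cyclothiazide, n ≥ 3.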

[2] = Volume of distribution at steady state in Sprague-Dawley rat at 2.5 mg/kg, iv and 3 mg/kg, po; assay type: ADME, organism-based; details: in vivo, read-out: Vdss
Summary of the method: (§1)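 Male animals, n = 3 per species, given single iv and oral doses: Sprague-Dawley rat 2.5 iv / 3 po mg/kg; beagle dog 0.25 / 0.5; Göttingen minipig 0.5 / 1; cynomolgus monkey 0.25 / 1. Blood sampled; Vss from iv; bioavailability and Vss as mean [range]; Tmax as median [range].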

Rattus norvegicus [3] = experiment: Cognitive enhancing effect in Lister Hooded rat assessed as reversal of 24 hrs delay-induced cognitive deficit at 0.1 mg/kg, ip by novel object recognition test
Canis familiaris = experiment: Hepatic blood flow in Swiss Beagle dog at 0.25 mg/kg, iv and 0.5 mg/kg, po; assay type: ADME, organism-based, Canis lupus familiaris, Liver; details: in vivo
Summary of the method: (§2)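 Male animals, n = 3 per species, given single iv and oral doses. Values are mean and range. Blood clearance is also expressed as % of liver blood flow, taken as (mL/min)/kg: rat 85, dog 31, minipig 30, cynomolgus monkey 44.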

Brain [4] = experiment: Drug level in Lister Hooded rat assessed per gram of tissue at 0.1 mg/kg, ip; assay type: ADME, organism-based; design: dose 0.1 mg/kg, route intraperitoneal; details: in vivo
Summary of the method: (§3)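 Male Lister Hooded rats (n = 9-12/group) tested for reversal of a 24 h delay-induced deficit in novel object recognition. Significant doses flagged. Brain concentrations measured in the study animals at the end of the test.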

Brain [5] = experiment: Drug level in Lister Hooded rat assessed per gram of tissue at 30 mg/kg, ip; assay type: ADME, organism-based; design: dose 30 mg/kg, route intraperitoneal; details: in vivo
Summary of the method: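 Male Lister Hooded rats pretreated 30 min before the maximal electroshock threshold test with compound or saline vehicle; picrotoxin served as positive control. Corneal current applied, CC50 about 60-70 mA, 0.1 ms. Brain levels measured in satellite rats sampled immediately after testing.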

Brain [6] = experiment: Drug level in Lister Hooded rat assessed per gram of tissue at 1 mg/kg, ip; assay type: ADME, organism-based; design: dose 1 mg/kg, route intraperitoneal; details: in vivo; summary of the method: as §3
[7] = AUC ( 0 to t) in rat at 3 mg/kg, po; assay type: ADME, organism-based, Plasma; design: dose 3 mg/kg, route oral; details: plasma
Brain [8] = experiment: Brain tissue binding in rat at 3 mg/kg, po; assay type: ADME, organism-based; design: dose 3 mg/kg, route oral; details: in vivo
Rattus norvegicus [9] = experiment: Hepatic blood flow in Sprague-Dawley rat at 2.5 mg/kg, iv and 3 mg/kg, po; assay type: ADME, organism-based, Liver; details: in vivo; summary of the method: as §2
[10] = Cmax in cynomolgus monkey at 1 mg/kg, po; assay type: ADME, organism-based, Macaca fascicularis; design: dose 1 mg/kg, route oral; details: in vivo
Rattus norvegicus [11] = experiment: Cognitive enhancing effect in Lister Hooded rat assessed as reversal of 24 hrs delay-induced cognitive deficit at 0.3 mg/kg, ip by novel object recognition test
Hepatocyte = experiment: Intrinsic clearance in cryopreserved rat hepatocytes assessed per gram of tissue; assay type: ADME, cell-based, Liver
Summary of the method: (§4)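 Cryopreserved hepatocytes at 70 000 cells/mL; intrinsic clearance expressed per gram of liver; single determination (human also n = 3).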

[12] = Intrinsic clearance in cryopreserved minipig hepatocytes assessed per gram of tissue; assay type: ADME, cell-based, Sus scrofa, Liver, Hepatocyte; details: pig; summary of the method: as §4
[13] = Clearance in Swiss Beagle dog at 0.25 mg/kg, iv and 0.5 mg/kg, po; assay type: ADME, organism-based, Canis lupus familiaris; details: in vivo; summary of the method: as §2
[14] = Cmax in Swiss Beagle dog at 0.5 mg/kg, po; assay type: ADME, organism-based, Canis lupus familiaris; design: dose 0.5 mg/kg, route oral; details: in vivo
[15] = Distribution coefficient, log D of the compound; assay type: physicochemical; details: octanol/water
[16] = Volume of distribution at steady state in Gottingen minipig at 0.5 mg/kg, iv and 1 mg/kg, po; assay type: ADME, organism-based, Sus scrofa; details: pig, in vivo, read-out: Vdss; summary of the method: as §1
[17] = Half life in Sprague-Dawley rat at 3 mg/kg, po; assay type: ADME, organism-based; design: dose 3 mg/kg, route oral; details: in vivo
[18] = Tmax in Sprague-Dawley rat at 3 mg/kg, po; assay type: ADME, organism-based; design: dose 3 mg/kg, route oral; details: in vivo; summary of the method: as §1
[19] = Clearance in cynomolgus monkey at 0.25 mg/kg, iv and 1 mg/kg, po; assay type: ADME, organism-based, Macaca fascicularis; details: in vivo; summary of the method: as §2
[20] = Volume of distribution at steady state in cynomolgus monkey at 0.25 mg/kg, iv and 1 mg/kg, po; assay type: ADME, organism-based, Macaca fascicularis; details: in vivo, read-out: Vdss; summary of the method: as §1
[21] = target: Glutamate receptor 2 (Rattus norvegicus) (UniProt P19491); experiment: Allosteric modulation of GluA2 receptor flip isoform in rat hippocampal neuron at 10 uM by whole cell patch-clamp electrophysiology; assay type: tissue-based; details: Hippocampus
Glutamate receptor 2 (Rattus norvegicus), sequence (P19491 whole entry, canonical isoform): as the sequence (P42262 whole entry, canonical isoform) above, with M191T, T291A, R764G, A852P counted along it
Summary of the method: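 Rat cultured hippocampal neurons; 30 μM AMPA applied for 2 s, with compound co-applied at 10 nM or 10 μM. Read-out is the increase in charge transfer, taken as the area under the current curve.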

[22] = Plasma protein binding in rat at 3 mg/kg, po; assay type: ADME, organism-based; design: dose 3 mg/kg, route oral; details: read-out: PPB (converted)
[23] = Tmax in Swiss Beagle dog at 0.5 mg/kg, po; assay type: ADME, organism-based, Canis lupus familiaris; design: dose 0.5 mg/kg, route oral; details: in vivo; summary of the method: as §1
in vivo = details: rat, brain and blood, po, 3 mg/kg
[24] = Oral bioavailability in Swiss Beagle dog at 0.5 mg/kg; assay type: ADME, organism-based, Canis lupus familiaris; details: in vivo; summary of the method: as §1
[25] = Clearance in Sprague-Dawley rat at 2.5 mg/kg, iv and 3 mg/kg, po; assay type: ADME, organism-based; details: in vivo; summary of the method: as §2
[26] = Apparent permeability of the compound; assay type: ADME; details: not told
Summary of the method: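 Artificial membrane permeability: donor holds 10 mM sample in pH 7.05 phosphate buffer with 0.5% hydroxypropylcyclodextrin. Membrane is 1.8% phosphatidylcholine and 1% cholesterol in decane. Donor and acceptor concentrations measured by LCMS after 3 h at room temperature; permeability expressed in nm/s.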

Glutamate receptor 2 [27] = target: T1, Glutamate receptor 2; experiment: Allosteric modulation of human recombinant GluA2 receptor flip isoform expressed in HEK293 cells at 100 nM by whole cell patch-clamp electrophysiology; assay type: cell-based
Summary of the method: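 Perforated-patch (amphotericin B) voltage clamp of HEK293 cells stably expressing human GluA2 flip (unedited) homotetramers, held at -60 mV. Extracellular solution in mM: 140 NaCl, 2 KCl, 1 MgCl2, 2 CaCl2, 12 HEPES, 10 D-glucose, pH 7.35. Currents evoked by 1 mM glutamate; compound at 100 nM or 10 μM. Read-out is percent increase in charge transfer (area under curve).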

Glutamate receptor 2 [28] = target: T1, Glutamate receptor 2; experiment: Allosteric modulation of human recombinant GluA2 receptor flip isoform expressed in HEK293 cells assessed as potentiation of glutamate-induced calcium influx by Fluo-4/FLIPR method relative to cyclothiazide; assay type: cell-based
Summary of the method: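 Stable GluA2 flip (unedited) cells seeded to confluence 2-3 days before assay; washed in HEPES buffer (145 NaCl, 5 KCl, 2 CaCl2, 1 MgCl2, 5.5 glucose, pH 7.3), loaded with 2 μM Fluo4-AM 60 min at room temperature. FLIPR dual addition: compound 5 min before 100 μM glutamate; fluorescence rise expressed against maximal cyclothiazide response, fitted pEC50 and Asym max; n ≥ 3.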

[29] = Kinetic solubility of the compound in phosphate buffered saline of pH 7.4; assay type: physicochemical
Summary of the method: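 Kinetic solubility: 10 mM DMSO stock, 5 μL diluted to 100 μL with pH 7.4 phosphate-buffered saline, equilibrated 1 h at room temperature, filtered, filtrate quantified by calibrated flow-injection chemiluminescent nitrogen detection.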

SMILES: O=C(c1ccc(-n2nc(C(F)(F)F)c3c2CCCC3)cc1)N1CCCC1
- EC50 (Glutamate receptor 2 [1]): 10 µM
- Vd [2]: 4.8 L/kg
- Activity (Rattus norvegicus [3]): Active
- QH (Canis familiaris): 100%
- Drug uptake (Brain [4]): 9 ng/g
- Drug uptake (Brain [5]): 4686 ng/g
- Drug uptake (Brain [6]): 97 ng/g
- AUC(0-t) [7]: 472 ng·h/mL
- Brain tissue binding (% bound) (Brain [8]): 99.4%
- QH (Rattus norvegicus [9]): 47%
- Cmax [10]: 5 ng/mL
- Activity (Rattus norvegicus [11]): Active
- CL (Hepatocyte): 2.3 mL/min/g
- CL [12]: 7 mL/min/g
- clearance [13]: 32 mL/min/kg
- Cmax [14]: 14 ng/mL
- logD [15]: 3
- Vd [16]: 3.2 L/kg
- half-life [17]: 138 min
- Tmax [18]: 30 min
- clearance [19]: 38 mL/min/kg
- Vd [20]: 1.6 L/kg
- Activity [21]: 62%
- fraction unbound [22]: 0.01
- Tmax [23]: 36 min
- Kp (in vivo): 1.5
- bioavailability [24]: 12%
- clearance [25]: 40 mL/min/kg
- Papp [26]: 41.5 ×10⁻⁶ cm/s
- Activity (Glutamate receptor 2 [27]): 21%
- Activity (Glutamate receptor 2 [28]): 123%
- solubility kinetic [29]: 133 µg/mL (≈ 366 µM)
